Test [1] deals with BJ. As to the kind of experiment: Antitumor activity against human BJ cells expressing TERT, LT, ST and RAS G12V mutant genes assessed as survival relative to control. The class given is functional.
For a further test, the system named is HT-1080. As to the kind of experiment: Antitumor activity against human HT1080 cells assessed as survival relative to control. The class given is functional.
For test [2], the system named is BJ. As to the kind of experiment: Induction of cell death in human BJ cells expressing TERT, LT, ST and RAS G12V mutant genes cells at 9 uM. Type of test: functional, cell-based.
Test [3] relates to BJ. Kind of test: Induction of cytochrome c release in cytosolic fraction of human BJ cell expressing TERT, LT, ST and RAS G12V mutant genes at 1 uM. The class given is functional, cell-based. The method in brief: (§1)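 BJ-TERT/LT/ST/RASV12 cells (3 × 10^6 per dish, overnight at 37 °C, 5% CO2) treated with staurosporine 1 µM for 6 h. Cells swollen on ice 15 min in sucrose/HEPES pH 7.5 buffer, lysed through 25-gauge needle. Nuclei removed at 400g, mitochondria pelleted at 10,500g. Cytosolic supernatant and mitochondrial pellet probed for cytochrome c by western blot.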

Test [4] relates to BJ. As to the kind of experiment: Induction of cytochrome c release in mitochondrial fraction of human BJ cell expressing TERT, LT, ST and RAS G12V mutant genes at 1 uM. The class given is functional, cell-based. The essentials: as §1
The test system of test [5] is BJ. As to the kind of experiment: Induction of mitochondrial structural integrity loss in human BJ cells expressing TERT, LT, ST and RAS G12V mutant genes cells at 1 uM after 5 hrs. Type of test: functional, cell-based. The essentials: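 Mitochondria of BJ-TERT/LT/ST/RASV12 cells examined by transmission electron microscopy after staurosporine 1 µM for 5 h. Fixed in 2.5% glutaraldehyde in Sorenson's buffer pH 7.2, post-fixed in 1% OsO4, block-stained with tannic acid, resin-embedded. Thin sections stained with uranyl acetate and lead citrate.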

Broadly, the IC50 is the concentration needed to halve the response being measured. A higher IC50 goes with lower potency.

Activity calls are given as the source filed them. No cut-off for these calls is given here.

On to `N#CC(=C(/N)Sc1ccccc1N)/C(C#N)=C(\N)Sc1ccccc1N`, for which the Survival in the test with BJ [1] was 82%; with HT-1080, 17%.

On to `CC(C)NC(=O)N(CCN1CCN(C(=O)COc2ccc(Cl)cc2)CC1)Cc1ccc(F)cc1`, for which it took 10 µM to reach half-maximal inhibition in the test on BJ [2] (IC50).

Turning to `CN[C@@H]1C[C@H]2O[C@@](C)([C@@H]1OC)n1c3ccccc3c3c4c(c5c6ccccc6n2c5c31)C(=O)NC4`, the result in the test with BJ [3] and in the test on BJ [4] was Active. Moreover, in the test on BJ [5], the result was inactive.

Take `COc1cccc(-c2cc(=O)c3ccccc3o2)c1N`: the Survival is 78% in the test on BJ [1] and 26% with HT-1080.

Values taken from ChEMBL document CHEMBL1145520, “RAS-RAF-MEK-dependent oxidative cell death involving voltage-dependent anion channels” (Nature, 2007).
